{"data": "Results of several laboratories", "matrix": "Caco-2", "note": "Compare with care: the assays were run in different laboratories."}
{"SMILES": "COc1cccc2c(-c3ccccc3)cc(-c3ccc(-c4ccc(C(=O)O)cc4)[nH]3)nc12", "Papp A→B [×10⁻⁶ cm/s]": 2.42}
{"SMILES": "COCCc1ccc(OCC(O)CNC(C)C)cc1 (stereo not shown)", "Papp A→B [×10⁻⁶ cm/s]": 16.6}
{"SMILES": "O=C(O)COc1cccc(Oc2ccc(-c3noc(-c4ccc(O)cc4)n3)cc2)c1", "time": "2 h", "pH": "pH 7.4", "Papp A→B [×10⁻⁶ cm/s]": 5.3}
{"SMILES": "C=CC(=O)Nc1cc(Nc2nccc(-c3cn(C)c4ccccc34)n2)c(OC)cc1N(C)CCN(C)C", "pH": "pH 6.5", "Papp A→B [×10⁻⁶ cm/s]": 12.5}
{"SMILES": "COc1cc(Cl)c(C(=O)N[C@@H](CN[C@H]2CC[C@@H](N)CC2)Cc2ccc(C#N)cc2)cc1-c1ccc(CN[C@H](C)c2ccc(C)cc2)o1", "tested at": "2 µM", "time": "2 h", "pH": "pH 7.2", "Papp A→B [×10⁻⁶ cm/s]": 3.9}
{"SMILES": "Cn1c(S)nc2c1c(=O)n(Cc1ccccc1)c(=O)n2C", "tested at": "10 µM", "time": "2 h", "Papp A→B [×10⁻⁶ cm/s]": 10}
{"SMILES": "COc1cc(F)ccc1-c1ncnc(Nc2cccc(C[S@](C)(=N)=O)c2)n1", "tested at": "2 µM", "time": "2 h", "pH": "pH 7.2", "Papp A→B [×10⁻⁶ cm/s]": 3.5}
{"SMILES": "Cn1c(=O)c2c(nc(S)n2C)n(C)c1=O", "tested at": "10 µM", "time": "2 h", "Papp A→B [×10⁻⁶ cm/s]": 0.9}
{"SMILES": "Cc1ncsc1-c1ccc(CNC(=O)[C@@H]2C[C@@H](O)CN2C(=O)[C@@H](NC(=O)C2(F)CC2)C(C)(C)C)c(OCCOCCOCCN2CCN(c3cc(-c4ccccc4O)nnc3N)CC2)c1", "time": "2 h", "pH": "pH 7.2", "Papp A→B [×10⁻⁶ cm/s]": 0.11}
{"SMILES": "COCCc1ccc(OCC(O)CNC(C)C)cc1 (stereo not shown)", "pH": "pH 6.5", "Papp A→B [×10⁻⁶ cm/s]": 13.3}
{"SMILES": "O=C(COCc1cccnc1)C12CC3CC(CC(C3)C1)C2", "tested at": "20 µM", "Papp A→B [×10⁻⁶ cm/s]": 6.3}
{"SMILES": "CC(C)(C)NCC(O)COc1cccc2c1CC(O)C(O)C2 (stereo not shown)", "Papp A→B [×10⁻⁶ cm/s]": 0.0514}
{"SMILES": "Nc1nc2c(ncn2COCCO)c(=O)[nH]1", "tested at": "10 µM", "time": "2 h", "pH": "pH 7.4", "Papp A→B [×10⁻⁶ cm/s]": 0.0803}
{"SMILES": "C[C@H]1O[C@@H](O[C@H]2[C@@H](O)C[C@H](O[C@H]3[C@@H](O)C[C@H](O[C@H]4CC[C@@]5(C)[C@H](CC[C@@H]6[C@@H]5C[C@@H](O)[C@]5(C)[C@@H](C7=CC(=O)OC7)CC[C@]65O)C4)O[C@@H]3C)O[C@@H]2C)C[C@H](O)[C@@H]1O", "tested at": "5 µM", "time": "1 h", "Papp A→B [×10⁻⁶ cm/s]": 1.3}
{"SMILES": "CNC(=C[N+](=O)[O-])NCCSCc1ccc(CN(C)C)o1", "Papp A→B [×10⁻⁶ cm/s]": 0.4}
{"SMILES": "O=C(C1CCCCC1)N1CC(=O)N2CCc3ccccc3C2C1 (stereo not shown)", "Papp A→B [×10⁻⁶ cm/s]": 38.4}
